The source of these data is ChEMBL document CHEMBL4823330, “Piperazinyl Bicyclic Derivatives as Selective Ligands of the α2δ-1 Subunit of Voltage-Gated Calcium Channels” (ACS Med Chem Lett, 2021).

In one series the target is CYP3A4 (Homo sapiens, UniProt P08684). Description: Inhibition of recombinant CYP3A4 (unknown origin) using BFC as substrate at 1 uM measured after 30 mins in presence of NADPH generating system by fluorescence assay relative to control. The format is ADME. The conditions noted are these: recombinant CYP3A4, probe BFC. Put shortly: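 Recombinant human CYP3A4 incubated with test compound at 1 μM. 7-Benzyloxy-4-trifluoromethylcoumarin (BFC) was the probe substrate, with fluorescence read-out, reported as percent inhibition.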
Chain of CYP3A4 (P08684 whole entry): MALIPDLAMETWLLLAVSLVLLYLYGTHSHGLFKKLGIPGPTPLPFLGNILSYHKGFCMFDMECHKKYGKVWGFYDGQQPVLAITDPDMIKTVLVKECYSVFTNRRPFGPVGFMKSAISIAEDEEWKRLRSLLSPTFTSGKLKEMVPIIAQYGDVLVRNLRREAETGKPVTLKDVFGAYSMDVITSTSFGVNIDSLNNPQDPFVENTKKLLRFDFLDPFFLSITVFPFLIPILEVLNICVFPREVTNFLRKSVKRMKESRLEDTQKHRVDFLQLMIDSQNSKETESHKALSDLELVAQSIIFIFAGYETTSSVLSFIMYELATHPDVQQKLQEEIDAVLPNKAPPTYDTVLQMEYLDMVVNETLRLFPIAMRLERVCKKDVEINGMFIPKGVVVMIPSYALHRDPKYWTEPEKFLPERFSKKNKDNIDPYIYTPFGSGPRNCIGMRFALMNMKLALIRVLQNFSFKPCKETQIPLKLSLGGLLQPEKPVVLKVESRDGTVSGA

Series [1] concerns the target T1, Voltage-dependent calcium channel subunit alpha-2/delta-1 (Homo sapiens, UniProt P54289). Description: Displacement of [3H]-gabapentin from human Cav alpha2delta1 expressed in CHO-K1 cell membranes incubated for 60 mins by scintillation counting method. Also on record: species or system Membrane. The gist of the method: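 Radioligand binding with [3H]-gabapentin on α2δ-1-enriched membranes from CHO-K1 cells expressing human Cav2.2/β3/α2δ1. Compounds were first screened at 10 μM. Ki was calculated for those giving more than 50% inhibition. Values are mean ± SD of two determinations.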
In general terms: Displacement assays read how much labelled ligand stays bound in the presence of the test substance.

The target in series [2] is Histamine H1 receptor (Homo sapiens) (UniProt P35367). Put plainly: Binding affinity to histamine H1 receptor (unknown origin).
Chain of Histamine H1 receptor (Homo sapiens) (P35367 whole entry): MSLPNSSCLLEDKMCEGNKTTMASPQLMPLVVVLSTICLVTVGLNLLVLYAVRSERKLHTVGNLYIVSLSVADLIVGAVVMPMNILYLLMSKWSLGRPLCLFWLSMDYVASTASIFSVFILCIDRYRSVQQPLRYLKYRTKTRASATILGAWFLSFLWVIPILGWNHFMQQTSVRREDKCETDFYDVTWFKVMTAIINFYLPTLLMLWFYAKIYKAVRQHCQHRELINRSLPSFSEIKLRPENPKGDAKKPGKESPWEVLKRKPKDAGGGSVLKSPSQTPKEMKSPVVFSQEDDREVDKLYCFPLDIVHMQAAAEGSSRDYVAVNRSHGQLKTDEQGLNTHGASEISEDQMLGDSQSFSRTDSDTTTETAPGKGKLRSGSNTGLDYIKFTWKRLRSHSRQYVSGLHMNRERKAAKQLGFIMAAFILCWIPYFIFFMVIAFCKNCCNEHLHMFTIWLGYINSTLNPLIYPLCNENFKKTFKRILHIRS
The target in series [3] is Sodium-dependent dopamine transporter (Homo sapiens) (UniProt Q01959). Description: Binding affinity to dopamine transporter (unknown origin).
Another series addresses Mu-type opioid receptor (Homo sapiens, UniProt P35372). Put plainly: Binding affinity to mu opioid receptor (unknown origin).
Series [4] deals with Sigma non-opioid intracellular receptor 1 (Homo sapiens) (UniProt Q99720). Put plainly: Binding affinity to sigma 1 receptor (unknown origin).
Series [5] addresses Delta-type opioid receptor (Homo sapiens) (UniProt P41143). Put plainly: Binding affinity to delta opioid receptor (unknown origin).
Series [6] deals with 5-hydroxytryptamine receptor 1A (Homo sapiens) (UniProt P08908). Description: Binding affinity to 5HT1A receptor (unknown origin).
Series [7] deals with Sodium-dependent noradrenaline transporter (Homo sapiens) (UniProt P23975). Put plainly: Binding affinity to norepinephrine transporter (unknown origin).
Chain of Sodium-dependent noradrenaline transporter (Homo sapiens) (P23975 whole entry): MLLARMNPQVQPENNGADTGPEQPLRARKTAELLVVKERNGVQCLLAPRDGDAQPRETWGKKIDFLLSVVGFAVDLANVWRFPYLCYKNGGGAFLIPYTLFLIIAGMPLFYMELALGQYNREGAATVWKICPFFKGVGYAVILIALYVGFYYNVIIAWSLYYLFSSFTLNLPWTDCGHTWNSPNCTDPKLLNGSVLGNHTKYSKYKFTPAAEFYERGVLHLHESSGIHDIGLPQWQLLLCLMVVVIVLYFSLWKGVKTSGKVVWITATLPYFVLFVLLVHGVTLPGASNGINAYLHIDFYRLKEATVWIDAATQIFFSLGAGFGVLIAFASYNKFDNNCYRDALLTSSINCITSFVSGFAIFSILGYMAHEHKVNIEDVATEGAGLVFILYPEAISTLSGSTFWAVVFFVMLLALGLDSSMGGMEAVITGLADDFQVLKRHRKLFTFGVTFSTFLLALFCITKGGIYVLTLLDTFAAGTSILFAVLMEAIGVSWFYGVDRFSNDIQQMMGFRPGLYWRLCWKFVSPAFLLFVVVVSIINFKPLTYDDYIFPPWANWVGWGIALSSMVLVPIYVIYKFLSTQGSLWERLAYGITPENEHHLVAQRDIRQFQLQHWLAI
Series [8] concerns the target Sodium-dependent serotonin transporter (Homo sapiens) (UniProt P31645). Put plainly: Binding affinity to serotonin transporter (unknown origin).
The target in series [9] is Alpha-2A adrenergic receptor (Homo sapiens) (UniProt P08913). Put plainly: Binding affinity to alpha2A receptor (unknown origin).
Chain of Alpha-2A adrenergic receptor (Homo sapiens) (P08913 whole entry): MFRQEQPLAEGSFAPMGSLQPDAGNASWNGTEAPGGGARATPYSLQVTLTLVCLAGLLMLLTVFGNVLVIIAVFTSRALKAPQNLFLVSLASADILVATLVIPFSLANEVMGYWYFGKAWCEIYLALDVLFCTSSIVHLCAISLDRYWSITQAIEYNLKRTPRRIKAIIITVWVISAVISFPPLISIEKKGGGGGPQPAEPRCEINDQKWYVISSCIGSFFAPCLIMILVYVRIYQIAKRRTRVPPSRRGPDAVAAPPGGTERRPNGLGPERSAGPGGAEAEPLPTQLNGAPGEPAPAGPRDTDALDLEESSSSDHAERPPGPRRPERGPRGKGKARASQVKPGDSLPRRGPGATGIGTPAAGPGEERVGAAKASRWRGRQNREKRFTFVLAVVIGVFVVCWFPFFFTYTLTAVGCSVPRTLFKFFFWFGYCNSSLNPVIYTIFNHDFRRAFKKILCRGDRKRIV
In series [10] the target is Alpha-1A adrenergic receptor (Homo sapiens) (UniProt P35348). Description: Binding affinity to alpha1A receptor (unknown origin).
Chain of Alpha-1A adrenergic receptor (Homo sapiens) (P35348 whole entry): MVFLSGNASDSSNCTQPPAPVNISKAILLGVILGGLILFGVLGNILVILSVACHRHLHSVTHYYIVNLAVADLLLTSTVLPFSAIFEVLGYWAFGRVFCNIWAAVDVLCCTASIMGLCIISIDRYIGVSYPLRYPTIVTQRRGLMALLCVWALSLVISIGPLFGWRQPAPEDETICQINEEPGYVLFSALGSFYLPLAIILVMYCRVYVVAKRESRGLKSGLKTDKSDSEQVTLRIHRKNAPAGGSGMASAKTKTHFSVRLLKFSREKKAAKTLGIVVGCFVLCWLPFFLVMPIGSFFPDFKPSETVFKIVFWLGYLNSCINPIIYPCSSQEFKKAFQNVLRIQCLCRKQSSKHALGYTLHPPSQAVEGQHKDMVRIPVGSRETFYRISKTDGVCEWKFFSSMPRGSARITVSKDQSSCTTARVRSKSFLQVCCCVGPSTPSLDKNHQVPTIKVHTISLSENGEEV
The target of series [11] is 5-hydroxytryptamine receptor 2B (Homo sapiens) (UniProt P41595). Description: Binding affinity to 5HT2B receptor (unknown origin).
Chain of 5-hydroxytryptamine receptor 2B (Homo sapiens) (P41595 whole entry): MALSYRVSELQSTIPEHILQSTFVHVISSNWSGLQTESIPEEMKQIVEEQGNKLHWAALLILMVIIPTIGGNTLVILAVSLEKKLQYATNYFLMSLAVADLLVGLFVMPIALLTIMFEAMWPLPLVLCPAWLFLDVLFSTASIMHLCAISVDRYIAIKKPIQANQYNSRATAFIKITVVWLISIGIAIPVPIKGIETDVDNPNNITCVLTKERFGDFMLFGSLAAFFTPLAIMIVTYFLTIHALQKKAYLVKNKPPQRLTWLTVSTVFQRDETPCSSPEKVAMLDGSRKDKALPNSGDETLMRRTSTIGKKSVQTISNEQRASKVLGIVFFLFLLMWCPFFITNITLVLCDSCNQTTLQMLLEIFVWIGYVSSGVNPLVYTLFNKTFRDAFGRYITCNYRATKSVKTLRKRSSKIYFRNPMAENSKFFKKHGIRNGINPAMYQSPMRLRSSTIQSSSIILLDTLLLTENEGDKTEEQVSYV
The target in series [12] is Kappa-type opioid receptor (Homo sapiens) (UniProt P41145). Put plainly: Binding affinity to kappa opioid receptor (unknown origin).
Chain of Kappa-type opioid receptor (Homo sapiens) (P41145 whole entry): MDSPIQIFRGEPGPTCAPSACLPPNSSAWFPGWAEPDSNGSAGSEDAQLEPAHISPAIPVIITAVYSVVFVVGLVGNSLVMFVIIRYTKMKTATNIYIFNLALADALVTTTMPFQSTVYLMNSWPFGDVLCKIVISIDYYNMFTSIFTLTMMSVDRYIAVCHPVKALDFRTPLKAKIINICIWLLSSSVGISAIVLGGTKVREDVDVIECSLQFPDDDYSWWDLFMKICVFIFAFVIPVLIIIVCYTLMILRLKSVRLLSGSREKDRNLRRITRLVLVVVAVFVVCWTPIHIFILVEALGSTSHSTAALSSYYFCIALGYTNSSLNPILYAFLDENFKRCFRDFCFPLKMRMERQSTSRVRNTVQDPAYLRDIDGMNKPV
Series [13] concerns the target T1, Voltage-dependent calcium channel subunit alpha-2/delta-1. Put plainly: Displacement of [3H]-gabapentin from human Cav alpha2delta1 expressed in CHO-K1 cell membranes at 10 uM incubated for 60 mins by scintillation counting method relative to control. The conditions noted are these: Membrane. The gist of the method:
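Human α2δ-1-enriched membranes from CHO-K1 cells stably expressing human Cav2.2/β3/α2δ1. Test compound at 10 μM competes with [3H]-gabapentin radioligand, and percent inhibition of specific binding is recorded. Compounds exceeding 50% inhibition go on to Ki determination, with Ki values given as the mean of two determinations.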

Series [14] is described as follows: Induction of motor coordination impairment in CD1 mouse assessed as latency to fall at 20 mg/kg, ip measured upto 180 mins by rotarod test. Format: organism-based. The following applies: in vivo, 3 h. The gist of the method:
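Mice were dosed at 20 mg/kg ip, with vehicle and pregabalin groups run in the same paradigm. Latency to fall from the elevated rotating drum was recorded at 30, 120 and 180 min after administration.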
(In the rotarod test animals must keep their balance on a rotating rod.)

The next series deals with Mus musculus. Description: Analgesic activity in CD1 mouse model of capsaicin-induced mechanical hypersensitivity assessed as reduction in mechanical hypersensitivity at 20 mg/kg, ip administered 30 mins prior to capsaicin stimulation and measured after 15 mins. Format: functional. Also on record: scale not given: the % may be the effect or the level left. The conditions noted are these: time 45 min, 0.75 h. The gist of the method:
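Male CD1 mice, 8–12 per group, given 20 mg/kg ip alongside vehicle and pregabalin comparator groups. Capsaicin test read out as percentage reduction in capsaicin-induced mechanical hypersensitivity.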

The source made the active and inactive calls. The rule behind the calls is not given here.

For orientation: inhibition means the percentage by which the read-out fell short of the control. A word on the Ki: it is the dissociation constant of the complex between target and ligand, obtained from inhibition or displacement.

T1 sequence (P54289 25-956 limits assumed): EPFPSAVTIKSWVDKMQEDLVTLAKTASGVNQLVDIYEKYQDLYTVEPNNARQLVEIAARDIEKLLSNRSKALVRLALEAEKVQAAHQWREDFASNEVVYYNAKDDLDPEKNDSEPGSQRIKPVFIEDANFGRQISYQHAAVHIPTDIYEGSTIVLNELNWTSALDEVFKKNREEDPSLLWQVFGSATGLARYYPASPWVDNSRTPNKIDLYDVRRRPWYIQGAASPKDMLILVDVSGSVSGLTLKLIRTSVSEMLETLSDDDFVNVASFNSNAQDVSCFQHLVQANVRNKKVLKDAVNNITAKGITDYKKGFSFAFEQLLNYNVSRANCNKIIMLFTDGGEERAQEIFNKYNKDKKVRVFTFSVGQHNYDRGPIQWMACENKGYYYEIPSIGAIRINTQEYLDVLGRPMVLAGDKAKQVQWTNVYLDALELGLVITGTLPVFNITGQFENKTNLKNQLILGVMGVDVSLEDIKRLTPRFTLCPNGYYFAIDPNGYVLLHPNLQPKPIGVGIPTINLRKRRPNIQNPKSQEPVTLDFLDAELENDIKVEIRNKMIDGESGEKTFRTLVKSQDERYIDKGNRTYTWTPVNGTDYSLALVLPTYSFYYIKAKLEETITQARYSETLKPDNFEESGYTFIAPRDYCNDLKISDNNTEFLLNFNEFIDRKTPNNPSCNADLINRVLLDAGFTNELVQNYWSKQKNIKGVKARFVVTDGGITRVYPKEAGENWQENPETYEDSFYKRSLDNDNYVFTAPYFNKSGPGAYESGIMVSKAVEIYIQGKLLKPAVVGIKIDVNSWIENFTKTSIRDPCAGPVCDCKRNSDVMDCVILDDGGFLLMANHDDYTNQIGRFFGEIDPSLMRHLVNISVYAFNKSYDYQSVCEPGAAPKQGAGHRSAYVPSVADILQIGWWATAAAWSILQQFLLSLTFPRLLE
T1 sequence (P54289 957-1103 limits assumed): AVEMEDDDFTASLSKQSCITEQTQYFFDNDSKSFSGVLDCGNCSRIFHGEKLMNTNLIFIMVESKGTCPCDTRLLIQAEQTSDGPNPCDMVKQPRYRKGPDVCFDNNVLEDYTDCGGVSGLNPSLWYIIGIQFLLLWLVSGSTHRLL
Chain of Mu-type opioid receptor (P35372 whole entry): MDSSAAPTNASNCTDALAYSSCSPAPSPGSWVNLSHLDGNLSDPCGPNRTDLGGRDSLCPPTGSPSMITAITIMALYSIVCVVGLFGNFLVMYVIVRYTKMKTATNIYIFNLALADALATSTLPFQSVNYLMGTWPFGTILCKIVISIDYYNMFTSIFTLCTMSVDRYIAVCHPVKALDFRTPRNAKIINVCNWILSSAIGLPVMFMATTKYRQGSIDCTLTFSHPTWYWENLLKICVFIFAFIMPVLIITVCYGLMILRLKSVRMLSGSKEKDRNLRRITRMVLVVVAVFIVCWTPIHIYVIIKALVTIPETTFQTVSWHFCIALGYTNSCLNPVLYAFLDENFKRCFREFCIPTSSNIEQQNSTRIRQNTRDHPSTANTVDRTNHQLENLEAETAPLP

Take `CCCC(c1nc2cccc(Br)c2c(=O)n1CC)N1C[C@@H](C)N[C@@H](C)C1` (stereo not given in full): the inhibition at 0.5 h, 1 µM at CYP3A4 was 95%. The inhibitory constant (Ki) in series [1] came out at 66 nM.

Take `CCCC(c1nc2ccc(Br)cc2c(=O)n1CC)N1CCNCC1` (stereo not given): the inhibition at 0.5 h, 1 µM on CYP3A4 was 65%. Also, in [1], the inhibition constant Ki was 76 nM.

Take `COCCn1c(C(CC2CC2)N2C[C@@H](C)N[C@@H](C)C2)nc2ccccc2c1=O` (stereo not given in full): the inhibition at 0.5 h, 1 µM on CYP3A4 stood at 94%. In addition, the Ki in series [1] worked out at 413 nM.

`CCC[C@H](c1nc2ccc(Br)cc2c(=O)n1CC)N1CCN[C@@H](C)C1`: the result in [2], in series [3], in series [4], in [5], in [6] and in series [7] was Active. The result in [8], in series [9], in series [10], in series [11] and in series [12] was Active. Moreover, the values for the Ki (on Mu-type opioid receptor; in series [1]) were 157 nM and 91 nM, respectively. Besides, at CYP3A4, the inhibition at 0.5 h, 1 µM was 73%.

As for `CCCC(c1nc2ccc(NCC)cc2c(=O)n1CC)N1C[C@@H](C)N[C@@H](C)C1` (stereo not given in full), at CYP3A4, the inhibition at 0.5 h, 1 µM was determined as 69%. Also, the Ki in [1] was found to be 44 nM.

Regarding `CCCC(c1nc2cc(-c3ccncc3)ccc2c(=O)n1CC)N1C[C@@H](C)N[C@@H](C)C1` (stereo not given in full), on CYP3A4, the inhibition at 0.5 h, 1 µM was 97%. Also, the Ki in series [1] was found to be 18 nM.

With `CCC(c1nc2ccccc2c(=O)n1CCOC)N1CCNCC1` (stereo not given), the inhibition at 0.5 h, 1 µM on CYP3A4 worked out at 37%. Further, the Ki in series [1] was found to be 1810 nM.

For `CCCC(c1nc2ccc(C#N)cc2c(=O)n1CC)N1C[C@@H](C)N[C@@H](C)C1` (stereo not given in full), the inhibition at 0.5 h, 1 µM at CYP3A4 was 70%. For the same compound, the Ki in series [1] was found to be 288 nM.

With `CCCC(c1nc2ccccc2c(=O)n1CCOC)N1C[C@@H](C)N[C@@H](C)C1` (stereo not given in full), at CYP3A4, the inhibition at 0.5 h, 1 µM stood at 94%. Further, the Ki in [1] was determined as 241 nM.

For the compound `COCCn1c(CN2CCNCC2)nc2ccccc2c1=O`, at CYP3A4, the inhibition at 0.5 h, 1 µM is 6%. In addition, the inhibition in [13] was below 50%. Moreover, the Ki in series [1] was above 10000 nM.

Regarding `CCCC(c1nc2ccc(Br)cc2c(=O)n1CC)N1CCC(NC)CC1` (stereo not given), on CYP3A4, the inhibition at 0.5 h, 1 µM was 83%. The Ki in series [1] was 436 nM.

For the compound `CCC[C@@H](c1nc2ccc(Br)cc2c(=O)n1CC)N1CCN[C@@H](C)C1`, the inhibition at 0.5 h, 1 µM on CYP3A4 came out at 33%. Further, the Ki in series [1] came to 479 nM.

For the compound `CC(C)C[C@H](CN)CC(=O)O` [PREGABALIN], the inhibition at 0.5 h, 1 µM at CYP3A4 is 43%. The Activity entry is listed as “Toxic” in [14] and 34% in the series on Mus musculus.

Consider `CCCC(c1nc2ccccc2c(=O)n1CC)N1C[C@@H](C)N[C@@H](C)C1` (stereo not given in full), for which the inhibition at 0.5 h, 1 µM on CYP3A4 is 85%. In addition, the Ki in series [1] was determined as 36 nM.

On to `CCCC(c1nc2ccc(-c3ccncc3)cc2c(=O)n1CC)N1C[C@@H](C)N[C@@H](C)C1` (stereo not given in full), for which, at CYP3A4, the inhibition at 0.5 h, 1 µM came out at 92%. In [1], the Ki worked out at 38 nM.

For `CCCC(c1nc2cc(Br)ccc2c(=O)n1CC)N1C[C@@H](C)N[C@@H](C)C1` (stereo not given in full), at CYP3A4, the inhibition at 0.5 h, 1 µM stood at 97%. Moreover, the Ki in series [1] stood at 15 nM.

In the case of `CCC(c1nc2ccccc2c(=O)n1CCOC)N1C[C@@H](C)N[C@@H](C)C1` (stereo not given in full), the inhibition at 0.5 h, 1 µM at CYP3A4 was determined as 86%. For the same compound, the Ki in series [1] stood at 761 nM.

On to `CCCC(c1nc2ccccc2c(=O)n1C)N1C[C@@H](C)N[C@@H](C)C1` (stereo not given in full), for which the inhibition at 0.5 h, 1 µM at CYP3A4 is 80%. In series [1], the Ki was determined as 73 nM.

In the case of `CCC[C@@H](c1nc2ccncc2c(=O)n1CC)N1CCN[C@H](C)C1`, the inhibition at 0.5 h, 1 µM at CYP3A4 worked out at 15%. In addition, the Ki in [1] was above 1000 nM.

Consider `CCCC(c1nc2c(Br)cccc2c(=O)n1CC)N1C[C@@H](C)N[C@@H](C)C1` (stereo not given in full), for which, in series [1], the Ki is above 1000 nM.

As for `CCCC(c1nc2ccccc2c(=O)n1Cc1ccco1)N1C[C@@H](C)N[C@@H](C)C1` (stereo not given in full), the inhibition at 0.5 h, 1 µM on CYP3A4 is 99%. Further, the Ki in [1] was found to be 230 nM.

Consider `CCC[C@H](c1nc2ccncc2c(=O)n1CC)N1CCN[C@@H](C)C1`, for which the inhibition at 0.5 h, 1 µM at CYP3A4 is 56%. In [1], the Ki was 27 nM.

For the compound `CCCC(c1nc2ccc(Br)cc2c(=O)n1CC)N1C[C@@H](C)N[C@@H](C)C1` (stereo not given in full), the inhibition at 0.5 h, 1 µM on CYP3A4 turned out to be 95%. Besides, the Ki in series [1] worked out at 16 nM.

For the compound `CCC[C@@H](c1nc2ccncc2c(=O)n1CC)N1CCN[C@@H](C)C1`, the inhibition at 0.5 h, 1 µM on CYP3A4 came out at 44%. Moreover, in series [1], the Ki was above 1000 nM.

Take `CCCC(c1nc2ccccc2c(=O)n1Cc1ccccc1)N1C[C@@H](C)N[C@@H](C)C1` (stereo not given in full): the inhibition at 0.5 h, 1 µM on CYP3A4 was 98%. In addition, in series [1], the Ki was determined as 4820 nM.

As to `COCCn1c(C(C)N2CCNCC2)nc2ccccc2c1=O` (stereo not given), at CYP3A4, the inhibition at 0.5 h, 1 µM is 0%. In series [1], the Ki is 4900 nM.

In the case of `CCCCC(c1nc2ccccc2c(=O)n1CCOC)N1C[C@@H](C)N[C@@H](C)C1` (stereo not given in full), the inhibition at 0.5 h, 1 µM at CYP3A4 was 97%. In series [1], the Ki worked out at 1340 nM.

Turning to `CCC[C@@H](c1nc2ccc(Br)cc2c(=O)n1CC)N1C[C@@H](C)N[C@@H](C)C1`, the inhibition at 0.5 h, 1 µM on CYP3A4 was 88%. The Ki in series [1] was determined as 2900 nM.

As to `CCCC(c1nc2ccccc2c(=O)n1CCOC)N1CCNCC1` (stereo not given), the inhibition at 0.5 h, 1 µM on CYP3A4 was found to be 67%. Besides, the Ki in [1] stood at 638 nM.

Turning to `CCC[C@H](c1nc2ccc(Br)cc2c(=O)n1CC)N1CCNC(C)(C)C1`, the inhibition at 0.5 h, 1 µM at CYP3A4 turned out to be 72%. In addition, the Ki in [1] stood at 1580 nM.

For `CCC[C@@H](c1nc2ccc(Br)cc2c(=O)n1CC)N1CCN[C@H](C)C1`, at CYP3A4, the inhibition at 0.5 h, 1 µM came out at 21%. In [1], the Ki was above 1000 nM.

Take `CCC[C@H](c1nc2ccc(Br)cc2c(=O)n1CC)N1CCN[C@@H](CC)C1`: the inhibition at 0.5 h, 1 µM at CYP3A4 is 97%. In addition, in [1], the Ki worked out at 123 nM.

As for `CCC[C@H](c1nc2ccc(Br)cc2c(=O)n1CC)N1C[C@@H](C)N[C@@H](C)C1`, the inhibition at 0.5 h, 1 µM at CYP3A4 came to 94%. Besides, in series [1], the Ki was 8 nM.

As for `CCC(c1nc2ccccc2c(=O)n1CCCOC)N1C[C@@H](C)N[C@@H](C)C1` (stereo not given in full), the inhibition in [13] is below 50%. Also, the Ki in series [1] was above 10000 nM.

As for `CCC[C@H](c1nc2ccc(Br)cc2c(=O)n1CC)N1CCN[C@H](C)C1`, the outcome (in [2]; in series [3]; on Mu-type opioid receptor; in series [4]; in series [5]; in [6]) was Active. Besides, the outcome in series [7], in series [8], in [9], in [10], in [11] and in series [12] was Active. The inhibition at 0.5 h, 1 µM at CYP3A4 was 51%. Besides, in series [1], the Ki came out at 16 nM.
